Measurements as given in ChEMBL document CHEMBL3414428, “Bond-based bilinear indices for computational discovery of novel trypanosomicidal drug-like compounds through virtual screening” (Eur J Med Chem, 2015).

tested on: not listed separately; experiment: Selectivity ratio of IC50 for mouse J774 cells to IC50 for epimastigote stage of Trypanosoma cruzi CL-B5; assay type: ADME, cell-based; conditions: J774 cells versus Trypanosoma cruzi CL-B5 epimastigotes, read-out: Ratio IC50

In order of falling selectivity ratio:
1. Oc1ccc(O)cc1 [HYDROQUINONE]  6.3
2. COc1ccc(OC)c(CCc2ccccc2)c1  5.5
3. Oc1ccc(CCc2cccc(O)c2)cc1 [LUNULARIN]  3.4
4. Oc1ccc(CCc2ccccc2)cc1  3.3
5. COC(=O)c1cc(O)ccc1O [METHYL 2,5-DIHYDROXYBENZOATE]  2.6

tested on: Trypanosoma cruzi; experiment: Trypanosomicidal activity against epimastigote stage of Trypanosoma cruzi CL-B5 after 72 hrs by beta-galactosidase reporter gene assay; assay type: functional, organism-based; conditions: CL-B5, 72 h
Procedure, shortened: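 Epimastigotes from cultures not yet in stationary phase, seeded at 2 x 10^5/mL with drugs at 28 °C for 72 h. CPRG then added (200 µM final) for 6 h at 37 °C and absorbance read at 595 nm. Each concentration tested in triplicate, two independent experiments; IC50 and AE% calculated.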

Going from `O=C(O)c1cc(O)ccc1O` [GENTISIC ACID] to `COC(=O)c1cc(O)ccc1O` [METHYL 2,5-DIHYDROXYBENZOATE], the IC50 falls from > 256 µM to 98 µM.

`C=Cc1cc(OC)ccc1OC` and `COc1ccc(OC)c(CO)c1` cannot be ordered by IC50: > 256 µM for the first, > 256 µM for the second.

Going from `Oc1ccc(O)cc1` [HYDROQUINONE] to `Oc1ccc(CCc2cccc(O)c2)cc1` [LUNULARIN], the IC50 rises from 19.5 µM to 152 µM (7.8-fold).

Going from `COc1ccc(OC)c(C(=O)O)c1` to `COc1ccc(OC)c(CCc2ccccc2)c1`, the IC50 falls from > 256 µM to 46.5 µM. The second is the more potent here.

Going from `COC(=O)c1cc(O)cc(O)c1` [METHYL 3,5-DIHYDROXYBENZOATE] to `Oc1ccc(CCc2ccccc2)cc1`, the IC50 falls from > 256 µM to 123 µM.

tested on: J774; experiment: Cytotoxicity against mouse J774 cells assessed as cell viability after 48 hrs by resazurin assay; assay type: cell-based; conditions: J774, 48 h
Procedure, shortened: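 J774 macrophages grown in RPMI 1640 with 10% heat-inactivated FBS, penicillin and streptomycin at 37 °C, 5% CO2, and harvested pre-confluence with trypsin. Seeded at 5x10^4 cells/well and left to attach 24 h. Exposed to a range of drug concentrations for 48 h. Resazurin solution (2 mM stock, in PBS pH 7) added for 3 h. Absorbance read at 490 and 595 nm with background subtracted. Triplicates; %C and IC50 calculated.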

`O=C(O)c1cc(O)ccc1O` [GENTISIC ACID] and `COC(=O)c1cc(O)ccc1O` [METHYL 2,5-DIHYDROXYBENZOATE] cannot be ordered by IC50: > 256 µM for the first, > 256 µM for the second.

`C=Cc1cc(OC)ccc1OC` and `COc1ccc(OC)c(CO)c1` cannot be ordered by IC50: > 256 µM for the first, > 256 µM for the second.

Compared with `Oc1ccc(O)cc1` [HYDROQUINONE], `Oc1ccc(CCc2cccc(O)c2)cc1` [LUNULARIN] is higher in IC50: 123 µM for the first, > 512 µM for the second.

`COc1ccc(OC)c(C(=O)O)c1` and `COc1ccc(OC)c(CCc2ccccc2)c1` cannot be ordered by IC50: > 256 µM for the first, > 256 µM for the second.

`COC(=O)c1cc(O)cc(O)c1` [METHYL 3,5-DIHYDROXYBENZOATE] and `Oc1ccc(CCc2ccccc2)cc1` cannot be ordered by IC50: > 256 µM for the first, 407 µM for the second.
